CAL PDZ FP-1: blocks peptide binding to the human CAL PDZ domain | inhibition, % at 24.9 µM | hit rate 0.92% among 300,000 | purified CAL PDZ, TMR-peptide fluorescence polarization, 1 h | Q9HD26;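 active = mean inhibition of at least 30% with at least half of replicates also reaching 30%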
miR122 inh: blocks miR-122 activity in Huh7 sensor cells. Huh7 miR-122 Renilla luciferase sensor, 48 h; neutral wells = 0, positive control = 100. activation (reporter increase), % at 12.5 µM. hit rate 0.3% among 340,000. AID 602342;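 active = mean replicate activation score at least 90 and every replicate individually at or above 90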;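 also: higher luciferase means less miR-122 activity so hits act as miR-122 inhibitors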
ARNT TACC3 PPI: ARNT/TACC3 interaction disruption; AlphaScreen His-ARNT PAS-B/GST-TACC3 binding, luminescence; TACC3 fragment carries E629A point mutation; inhibition, % at 9.99 µM; hit rate 0.66% among 390,000; AID 623870;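 active = mean inhibition of replicates at least 50% and at least half of replicates each reaching 50%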
CAL PDZ FP-2: inhibitors of human CAL PDZ peptide binding. purified CAL PDZ, TMR-peptide fluorescence polarization, 1 h. Q9HD26. inhibition, % at 20 µM. hit rate 0.02% among 330,000;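 active = highest replicate inhibition of at least 40%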
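Material: tagged CAL PDZ protein CerCALP, purified; buffer or medium: sodium phosphate/NaCl buffer pH 7.4 with TCEP, IgG, Thesit; also added: fluorescent TMR peptide probe; schedule: 1 h incubation at room temperature before polarization reading; technique: fluorescence polarization from S- and P-plane intensities, G-factor corrected; control set: unlabelled peptide and DMSO controls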
F508del corr: CFTR F508del correction in bronchial cells. AID 720511. CFBE cells, YFP halide quenching; stimulated with forskolin plus potentiator P3; % fluorescence drop versus neutral controls. activity (quench increase), % at 7.58 µM. hit rate 0.36% among 350,000;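 active = mean added fluorescence quench of at least 8% versus neutral control, with both replicates also reaching 8%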;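 also: cells transiently co-express mutant CFTR-F508del with the halide-sensitive YFP; corrector assay measuring rescue of mutant channel to the surface after 24 h compound exposure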
PGC1a acetyl inh: modulators of PGC1a acetylation; U2OS PGC1a acetylation, AlphaScreen anti-acetyl-lysine; with virally co-expressed GCN5 acetyltransferase; inhibition, % at 15.6 µM; hit rate 0.17% among 350,000;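 active = every replicate shows inhibition of at least 40%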
Hits are given with their value; [ ] = another dose, or the depositor's remark. In the library only some 1.7% were active in any assay of this set; here they are far more common.

`COc1ccccc1N(CC(=O)N1CCN(c2ccc(F)cc2)CC1)S(=O)(=O)c1ccc(C)cc1` gave CAL PDZ FP-1 55, miR122 inh inactive, ARNT TACC3 PPI inactive, CAL PDZ FP-2 inactive, F508del corr inactive and PGC1a acetyl inh inactive.
Cc1nc(N)sc1-c1csc(Nc2cccc(C(=O)O)c2)n1 was read as CAL PDZ FP-1 inactive, miR122 inh inactive, ARNT TACC3 PPI 52, CAL PDZ FP-2 inactive, F508del corr inactive and PGC1a acetyl inh inactive.
Screening CCC(=O)N1C[C@@H](C)[C@H](OC)CN(C)C(=O)c2cc(NC(=O)Nc3ccccc3)ccc2OC[C@H]1C returned miR122 inh inactive, ARNT TACC3 PPI inactive, F508del corr inactive and PGC1a acetyl inh inactive.
`O=C(COc1ccc(Br)cc1CO)Nc1ccccc1` gave CAL PDZ FP-1 inactive, miR122 inh inactive, ARNT TACC3 PPI inactive and CAL PDZ FP-2 inactive.
`O=C(c1cnn(-c2ccccc2)c1)c1ccccc1O` gave CAL PDZ FP-1 inactive, miR122 inh inactive, ARNT TACC3 PPI inactive, CAL PDZ FP-2 inactive and PGC1a acetyl inh inactive.
Screening Cc1ccc(/C(=N\S(=O)(=O)c2ccc(Br)cc2)Nc2ccccc2C)cc1 returned CAL PDZ FP-1 65, miR122 inh inactive, ARNT TACC3 PPI inactive, CAL PDZ FP-2 inactive, F508del corr inactive and PGC1a acetyl inh inactive.
CCOc1ccc(/C=N/NC(=O)c2ccoc2C)cc1OC was read as CAL PDZ FP-1 182.1, miR122 inh inactive, CAL PDZ FP-2 inactive and F508del corr inactive.
Screening CCCCC/C=C\C/C=C\C/C=C\CCCCC(=O)O returned CAL PDZ FP-1 inactive, miR122 inh inactive, ARNT TACC3 PPI inactive, CAL PDZ FP-2 inactive, F508del corr 9.0 and PGC1a acetyl inh inactive.
COc1ccccc1-n1cc(-c2ccccc2)c2c(=S)nc[nH]c21 was read as CAL PDZ FP-1 77, miR122 inh inactive, ARNT TACC3 PPI inactive, CAL PDZ FP-2 inactive, F508del corr inactive and PGC1a acetyl inh inactive.
For CCCCOC(=O)/C(=C/C=C/c1ccccc1)NC(=O)c1ccccc1 the results were CAL PDZ FP-1 inactive, miR122 inh inactive, ARNT TACC3 PPI inactive, CAL PDZ FP-2 inactive, F508del corr inactive and PGC1a acetyl inh inactive.
For CCOC(=O)/C=C(\C)Sc1cc(O)c2ccccc2c1O the results were CAL PDZ FP-1 inactive, miR122 inh inactive, ARNT TACC3 PPI 77, CAL PDZ FP-2 inactive, F508del corr inactive and PGC1a acetyl inh inactive.
For O=C(N=C1SC2CS(=O)(=O)CC2N1c1cccc(F)c1)C1CC1 (stereo not given) the results were CAL PDZ FP-1 62, miR122 inh inactive, ARNT TACC3 PPI inactive, CAL PDZ FP-2 inactive, F508del corr inactive and PGC1a acetyl inh inactive.
`Cc1ccc2c(c1)N(C(=O)CCC(=O)N1CCN(c3ccccn3)CC1)CCO2` gave miR122 inh inactive, ARNT TACC3 PPI inactive, CAL PDZ FP-2 inactive, F508del corr inactive and PGC1a acetyl inh inactive.
For COC(=O)CNc1cc(S(=O)(=O)N2CCCCC2)ccc1Oc1cccc(C)c1 the results were miR122 inh inactive, CAL PDZ FP-2 inactive, F508del corr inactive and PGC1a acetyl inh inactive.
Screening CCc1c(C)c(C#N)c2nc3ccccc3n2c1NCC1CCCO1 (stereo not given) returned CAL PDZ FP-1 31, miR122 inh inactive, ARNT TACC3 PPI inactive, CAL PDZ FP-2 inactive and PGC1a acetyl inh inactive.
`O=C(C[C@H]1CC[C@@H](NS(=O)(=O)c2ccc(F)cc2)[C@@H](CO)O1)NCc1ccncn1` gave ARNT TACC3 PPI inactive, F508del corr inactive and PGC1a acetyl inh inactive.
For CCOc1ccc(CN2CCN(Cc3cccn3-c3ncccn3)CC2CCO)cc1 (stereo not given) the results were CAL PDZ FP-1 inactive, miR122 inh inactive, ARNT TACC3 PPI inactive, CAL PDZ FP-2 inactive, F508del corr inactive and PGC1a acetyl inh inactive.
O=C1NC(Cc2ccc(O)cc2)c2nc3ccc(Br)cc3c(=O)n2-c2cc3ccccc3cc21 (stereo not given) was read as miR122 inh inactive, F508del corr 8.2 and PGC1a acetyl inh inactive.
For C[C@H]1CCCCO[C@@H](CN(C)S(=O)(=O)c2cccs2)[C@@H](C)CN([C@@H](C)CO)C(=O)c2cc(NC(=O)Nc3ccc(F)cc3)ccc2O1 the results were miR122 inh inactive, ARNT TACC3 PPI inactive, F508del corr inactive and PGC1a acetyl inh inactive.
Cc1ccccc1S(=O)(=O)N(C)C[C@@H]1OCc2cn(nn2)CCCC(=O)N([C@H](C)CO)C[C@@H]1C was read as miR122 inh inactive, ARNT TACC3 PPI inactive, F508del corr inactive and PGC1a acetyl inh inactive.

Assay outcomes: PubChem BioAssay, Broad Institute
